# pIC50: −log10 of the molar value. The source made the active and inactive calls. No cut-off for these calls is given here.
# How the values were obtained:
# [1] = test system: Mus musculus; test: Inhibition of ZBTB16 expression in CD-1 mouse uterus at 25 mg/kg, ip for 7 days by Immunohistochemical staining method; type: functional, organism-based; conditions: time 7.0 day
# Outline: (§1)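 Ovariectomized CD-1 mice (n=5/group) were dosed ip for 7 days with 10% DMSO, 1 mg/kg P4, 25 mg/kg compound, 1 mg/kg P4 plus 25 mg/kg compound, or 1 mg/kg P4 plus 10 mg/kg RU486. Uterine sections (5 μm) were processed with citrate retrieval and overnight 4 °C primary antibodies: GR 1:100; PR, HAND2 and ZBTB16 1:200. Staining used biotinylated secondary, ABC and DAB, and was assessed qualitatively.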
# [2] = test system: Mus musculus; test: Effect on GR expression in CD-1 mouse uterine luminal epithelium at 25 mg/kg, ip for 7 days by immunohistochemical analysis; type: functional, organism-based; conditions: Uterine lumen, time 7.0 day; outline: as §1
# [3] = target: T1, Progesterone receptor (Homo sapiens, UniProt P06401); test: Competitive inhibition of progesterone receptor (unknown origin) by fluorescence polarization based competition assay
# T1 sequence (P06401 whole entry): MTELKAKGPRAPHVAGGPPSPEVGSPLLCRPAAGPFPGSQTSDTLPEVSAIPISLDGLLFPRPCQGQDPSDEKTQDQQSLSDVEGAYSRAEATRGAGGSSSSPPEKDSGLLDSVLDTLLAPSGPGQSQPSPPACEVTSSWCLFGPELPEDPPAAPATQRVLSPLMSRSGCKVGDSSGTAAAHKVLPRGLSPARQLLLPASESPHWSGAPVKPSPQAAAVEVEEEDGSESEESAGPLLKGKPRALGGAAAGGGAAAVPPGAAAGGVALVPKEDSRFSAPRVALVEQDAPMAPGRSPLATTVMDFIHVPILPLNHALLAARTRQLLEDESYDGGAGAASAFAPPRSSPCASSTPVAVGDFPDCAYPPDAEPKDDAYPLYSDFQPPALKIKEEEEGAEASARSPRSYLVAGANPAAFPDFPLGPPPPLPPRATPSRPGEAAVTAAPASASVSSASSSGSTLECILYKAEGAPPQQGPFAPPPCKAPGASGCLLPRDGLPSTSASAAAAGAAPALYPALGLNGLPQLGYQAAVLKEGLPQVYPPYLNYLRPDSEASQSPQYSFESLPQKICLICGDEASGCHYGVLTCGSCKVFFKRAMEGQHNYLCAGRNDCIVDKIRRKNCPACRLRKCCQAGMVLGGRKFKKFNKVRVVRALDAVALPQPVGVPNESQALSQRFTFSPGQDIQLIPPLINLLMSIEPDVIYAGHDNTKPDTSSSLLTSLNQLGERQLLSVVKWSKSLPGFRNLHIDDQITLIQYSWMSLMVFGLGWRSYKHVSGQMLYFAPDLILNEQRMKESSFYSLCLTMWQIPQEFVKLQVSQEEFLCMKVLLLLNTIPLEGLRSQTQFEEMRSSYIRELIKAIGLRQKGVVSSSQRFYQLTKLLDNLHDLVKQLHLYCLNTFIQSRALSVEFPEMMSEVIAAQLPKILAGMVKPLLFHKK
# [4] = test system: Mus musculus; test: Effect on P4 induced GR expression in CD-1 mouse uterine luminal epithelium at 25 mg/kg, ip for 7 days by immunohistochemical analysis; type: functional, organism-based; conditions: Uterine lumen, time 7.0 day; outline: as §1
# [5] = Toxicity in CD-1 mouse assessed as effect on liver weight at 25 mg/kg, ip for 7 days (Rvb= 1.3 g); type: organism-based; conditions: in vivo, 168 h, time 7 day
# [6] = Toxicity in P4 induced CD-1 mouse assessed as effect on glucose level at 25 mg/kg, ip for 7 days (Rvb=231.6 mg/dL); type: organism-based; conditions: in vivo, 168 h, time 7 day
# [7] = Toxicity in CD-1 mouse assessed as effect on uterus weight at 25 mg/kg,ip for 7 days (Rvb= 0.033g); type: organism-based; conditions: in vivo, 168 h, time 7 day
# [8] = Toxicity in P4 induced CD-1 mouse assessed as effect on body weight at 25 mg/kg, ip for 7 days (Rvb= 30g); type: organism-based; conditions: in vivo, 168 h, time 7 day
# [9] = test system: Mus musculus; test: Effect on GR expression in CD-1 mouse uterine stroma at 25 mg/kg, ip for 7 days by immunohistochemical analysis; type: functional, organism-based; conditions: time 7.0 day; outline: as §1
# [10] = Toxicity in P4 induced CD-1 mouse assessed as effect on uterus weight at 25 mg/kg,ip for 7 days (Rvb= 0.033g); type: organism-based; conditions: in vivo, 168 h, time 7 day
# [11] = Toxicity in P4 induced CD-1 mouse assessed as effect on MG weight at 25 mg/kg, ip for 7 days (Rvb= 0.22g); type: organism-based; conditions: in vivo, 168 h, time 7 day
# [12] = test system: Mus musculus; test: Upregulation of P4 induced HAND2 expression in CD-1 mouse uterus at 25 mg/kg, ip for 7 days by immunohistochemical staining method; type: functional, organism-based; conditions: time 7.0 day, in the assay text read “Downregulation” for “Upregulation”; outline: as §1
# [13] = Toxicity in CD-1 mouse assessed as effect on MG weight at 25 mg/kg, ip for 7 days (Rvb= 0.22g); type: organism-based; conditions: in vivo, 168 h, time 7 day
# [14] = test system: Mus musculus; test: Effect on P4 induced GR expression in CD-1 mouse uterine stroma at 25 mg/kg, ip for 7 days by immunohistochemical analysis; type: functional, organism-based; conditions: time 7.0 day; outline: as §1
# [15] = target: T2, Glucocorticoid receptor (Homo sapiens, UniProt P04150); test: Competitive inhibition of glucocorticoid receptor (unknown origin) by fluorescence polarization based competition assay
# T2 sequence (P04150 whole entry): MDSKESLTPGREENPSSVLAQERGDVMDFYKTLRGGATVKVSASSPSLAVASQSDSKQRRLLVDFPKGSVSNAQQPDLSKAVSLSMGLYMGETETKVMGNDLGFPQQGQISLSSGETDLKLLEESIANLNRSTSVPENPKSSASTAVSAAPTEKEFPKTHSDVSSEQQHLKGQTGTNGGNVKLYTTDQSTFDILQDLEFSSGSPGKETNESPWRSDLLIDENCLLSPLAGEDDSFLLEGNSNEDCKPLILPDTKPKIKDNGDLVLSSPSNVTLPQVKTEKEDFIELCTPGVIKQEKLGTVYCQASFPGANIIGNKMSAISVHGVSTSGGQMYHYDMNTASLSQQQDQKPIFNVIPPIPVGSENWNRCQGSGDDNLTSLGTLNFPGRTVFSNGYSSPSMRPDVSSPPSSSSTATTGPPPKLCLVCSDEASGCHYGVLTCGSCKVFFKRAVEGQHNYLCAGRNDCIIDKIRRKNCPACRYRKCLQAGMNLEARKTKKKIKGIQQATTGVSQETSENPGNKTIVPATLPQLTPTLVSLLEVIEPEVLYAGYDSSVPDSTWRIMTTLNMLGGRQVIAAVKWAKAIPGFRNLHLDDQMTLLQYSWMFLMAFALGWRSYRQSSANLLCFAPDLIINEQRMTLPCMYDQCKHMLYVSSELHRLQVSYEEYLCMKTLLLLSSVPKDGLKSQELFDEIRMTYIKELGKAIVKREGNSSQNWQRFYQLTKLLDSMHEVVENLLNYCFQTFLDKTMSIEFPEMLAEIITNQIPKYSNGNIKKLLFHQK
# [16] = test system: Mus musculus; test: Upregulation of HAND2 expression in CD-1 mouse uterus at 25 mg/kg, ip for 7 days by immunohistochemical staining method; conditions: time 7.0 day
# [17] = Toxicity in CD-1 mouse assessed as effect on glucose level at 25 mg/kg, ip for 7 days (Rvb=231.6 mg/dL); type: organism-based; conditions: in vivo, 168 h, time 7 day
# [18] = Toxicity in CD-1 mouse assessed as effect on body weight at 25 mg/kg, ip for 7 days (Rvb= 30g); type: organism-based; conditions: in vivo, 168 h, time 7 day
# [19] = test system: Mus musculus; test: Effect on P4 induced PR protein level in CD-1 mouse uterus at 25 mg/kg, ip for 7 days by immunohistochemical staining method; type: functional, organism-based; conditions: time 7.0 day; outline: as §1
# [20] = test system: Mus musculus; test: Effect on PR protein level in CD-1 mouse uterus at 25 mg/kg, ip for 7 days by immunohistochemical staining method; type: functional, organism-based; conditions: time 7.0 day; outline: as §1
# [21] = Toxicity in P4 induced CD-1 mouse assessed as effect on liver weight at 25 mg/kg, ip for 7 days (Rvb= 1.3 g); type: organism-based; conditions: in vivo, 168 h, time 7 day
# [22] = test system: Mus musculus; test: Inhibition of PR induced ZBTB16 expression in CD-1 mouse uterus at 25 mg/kg,ip for 7 days by Immunohistochemical staining method; type: functional, organism-based; conditions: time 7.0 day; outline: as §1
# [23] = Antiproliferative activity against CD-1 mouse uterine epithelial cell at 25 mg/kg, ip for 7 days by immunohistochemistry method; type: functional; conditions: time 7 day
# Outline: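 Ovariectomized CD-1 mice (n=5/group) received ip 10% DMSO vehicle, 1 mg/kg P4, 25 mg/kg compound, or P4 plus compound daily for 7 days. Formalin-fixed, paraffin 5 μm uterine sections underwent citrate antigen retrieval (100 °C, 30 min), then PCNA IHC (1:200, overnight 4 °C), ABC/DAB and hematoxylin counterstain. Read-out was the percentage of PCNA-positive luminal epithelial cells.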
# [24] = Toxicity in P4 induced CD-1 mouse assessed as effect on uterus weight at 10 mg/kg,ip for 7 days (Rvb= 0.033g); type: organism-based; conditions: in vivo, 168 h, time 7 day
# [25] = test system: Mus musculus; test: Upregulation of P4 induced HAND2 expression in CD-1 mouse uterus at 10 mg/kg, ip for 7 days by immunohistochemical staining method; type: functional, organism-based; conditions: time 7.0 day
# [26] = Toxicity in P4 induced CD-1 mouse assessed as effect on liver weight at 10 mg/kg, ip for 7 days (Rvb= 1.3 g); type: organism-based; conditions: in vivo, 168 h, time 7 day
# [27] = Toxicity in P4 induced CD-1 mouse assessed as effect on body weight at 10 mg/kg, ip for 7 days (Rvb= 30g); type: organism-based; conditions: in vivo, 168 h, time 7 day
# [28] = test system: Mus musculus; test: Effect on P4 induced PR protein level in CD-1 mouse uterus at 10 mg/kg, ip for 7 days by immunohistochemical staining method; type: functional, organism-based; conditions: time 7.0 day
# [29] = Toxicity in P4 induced CD-1 mouse assessed as effect on MG weight at 10 mg/kg, ip for 7 days (Rvb= 0.22g); type: organism-based; conditions: in vivo, 168 h, time 7 day
# [30] = Toxicity in P4 induced CD-1 mouse assessed as effect on glucose level at 10 mg/kg, ip for 7 days (Rvb=231.6 mg/dL); type: organism-based; conditions: in vivo, 168 h, time 7 day
# [31] = test system: Mus musculus; test: Effect on P4 induced GR expression in CD-1 mouse uterine stroma at 10 mg/kg, ip for 7 days by immunohistochemical analysis; type: functional, organism-based; conditions: time 7.0 day; outline: as §1
# [32] = test system: Mus musculus; test: Effect on P4 induced GR expression in CD-1 mouse uterine luminal epithelium at 10 mg/kg, ip for 7 days by immunohistochemical analysis; type: functional, organism-based; conditions: Uterine lumen, time 7.0 day; outline: as §1
# [33] = Antiproliferative activity against CD-1 mouse uterine epithelial cell at 1 mg/kg, ip for 7 days by immunohistochemistry method; type: functional; conditions: time 7 day
# Outline: (§2)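 Ovariectomized CD-1 mice, 5 per group, dosed IP daily for 7 days: 10% DMSO vehicle, progesterone 1 mg/kg, baicalein 25 mg/kg, P4 1 mg/kg + baicalein 25 mg/kg, or P4 1 mg/kg + RU486 10 mg/kg. One uterine horn formalin-fixed, paraffin-embedded, cut at 5 μm. IHC: citrate antigen retrieval at 100 °C, primary antibody overnight at 4 °C, ABC/DAB, hematoxylin counterstain. For PCNA, the percentage of proliferating luminal epithelial cells was counted.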
# [34] = test system: Mus musculus; test: Effect on PR protein level in CD-1 mouse uterus at 1 mg/kg, ip for 7 days by immunohistochemical; type: functional, organism-based; conditions: time 7.0 day; outline: as §2
# [35] = test system: Mus musculus; test: Inhibition of ZBTB16 expression in CD-1 mouse uterus at 1 mg/kg, ip for 7 days by Immunohistochemical staining method; type: functional, organism-based; conditions: time 7.0 day; outline: as §2
# [36] = test system: Mus musculus; test: Effect on GR expression in CD-1 mouse uterine stromal at 1 mg/kg, ip for 7 days by immunohistochemical staining analysis; type: functional, organism-based; conditions: Stroma, time 7.0 day; outline: as §2
compound,measurement,setting,value
O=c1cc(-c2ccccc2)oc2cc(O)c(O)c(O)c12 [BAICALEIN],inhibition,[1],inactive
same,Activity,[2],inactive
same,pIC50,[3],4.82
same,Activity,[4],Active
same,Activity,[5],1.4 g
same,Activity,[6],179.8 mg/dL
same,Activity,[7],0.026 g
same,Activity,[8],30 g
same,Activity,[9],inactive
same,Activity,[10],0.024 g
same,Activity,[11],0.23 g
same,Activity,[12],Active
same,Activity,[13],0.26 g
same,Activity,[14],Active
same,pIC50,[15],4.72
same,Activity,[16],inactive
same,Activity,[17],196.2 mg/dL
same,Activity,[18],30 g
same,Activity,[19],inactive
same,Activity,[20],inactive
same,Activity,[21],1.2 g
same,inhibition,[22],Active
same,Activity,[23],47%
CC#C[C@]1(O)CC[C@H]2[C@@H]3CCC4=CC(=O)CCC4=C3[C@@H](c3ccc(N(C)C)cc3)C[C@@]21C [MIFEPRISTONE],Activity,[24],0.021 g
same,Activity,[25],inactive
same,Activity,[26],1.2 g
same,Activity,[27],29 g
same,Activity,[28],inactive
same,Activity,[29],0.17 g
same,Activity,[30],198.2 mg/dL
same,Activity,[31],Active
same,Activity,[32],Active
CC(=O)[C@H]1CC[C@H]2[C@@H]3CCC4=CC(=O)CC[C@]4(C)[C@H]3CC[C@]12C [PROGESTERONE],Activity,[33],7%
same,Activity,[5],1.4 g
same,Activity,[7],0.021 g
same,Activity,[13],0.24 g
same,Activity,[34],inactive
same,inhibition,[35],inactive
same,Activity,[17],209.4 mg/dL
same,Activity,[18],30 g
same,Activity,[36],Active
